We go through one compound from article PMC11904481 (ESMO Open, 2025).

One data set relates to ERK1/2. The settings on record: cell lines; cited from earlier work.
In data set [1] the target is human ether-a-go-go-related gene (hERG) potassium channel (Homo sapiens, UniProt Q12809). In words: hERG potassium channel inhibition. It is filed as biochemical.
Data set [2] relates to patients with locally advanced unresectable or metastatic, relapsed and/or refractory nonhematological malignancies. As to the kind of experiment: Phase I clinical activity. It is filed as in vivo, human. Put shortly:
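Open-label multicenter dose escalation in adults with MAPK-altered or 11q-AMP solid tumors. The test compound was given i.v. on three schedules: weekly per 28-day cycle at 0.45-5.4 mg/kg (1-2 h infusion) or 4.8-9.6 mg/kg (4 h); or on days 1, 4, 8 (±11, 15) per 21-day cycle at 3.6-11.3 mg/kg. Investigator assessed response by RECIST v1.1. Evaluable patients had ≥1 dose plus baseline and ≥1 post-treatment tumor assessment.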

Sequence of human ether-a-go-go-related gene (hERG) potassium channel (Q12809 whole entry): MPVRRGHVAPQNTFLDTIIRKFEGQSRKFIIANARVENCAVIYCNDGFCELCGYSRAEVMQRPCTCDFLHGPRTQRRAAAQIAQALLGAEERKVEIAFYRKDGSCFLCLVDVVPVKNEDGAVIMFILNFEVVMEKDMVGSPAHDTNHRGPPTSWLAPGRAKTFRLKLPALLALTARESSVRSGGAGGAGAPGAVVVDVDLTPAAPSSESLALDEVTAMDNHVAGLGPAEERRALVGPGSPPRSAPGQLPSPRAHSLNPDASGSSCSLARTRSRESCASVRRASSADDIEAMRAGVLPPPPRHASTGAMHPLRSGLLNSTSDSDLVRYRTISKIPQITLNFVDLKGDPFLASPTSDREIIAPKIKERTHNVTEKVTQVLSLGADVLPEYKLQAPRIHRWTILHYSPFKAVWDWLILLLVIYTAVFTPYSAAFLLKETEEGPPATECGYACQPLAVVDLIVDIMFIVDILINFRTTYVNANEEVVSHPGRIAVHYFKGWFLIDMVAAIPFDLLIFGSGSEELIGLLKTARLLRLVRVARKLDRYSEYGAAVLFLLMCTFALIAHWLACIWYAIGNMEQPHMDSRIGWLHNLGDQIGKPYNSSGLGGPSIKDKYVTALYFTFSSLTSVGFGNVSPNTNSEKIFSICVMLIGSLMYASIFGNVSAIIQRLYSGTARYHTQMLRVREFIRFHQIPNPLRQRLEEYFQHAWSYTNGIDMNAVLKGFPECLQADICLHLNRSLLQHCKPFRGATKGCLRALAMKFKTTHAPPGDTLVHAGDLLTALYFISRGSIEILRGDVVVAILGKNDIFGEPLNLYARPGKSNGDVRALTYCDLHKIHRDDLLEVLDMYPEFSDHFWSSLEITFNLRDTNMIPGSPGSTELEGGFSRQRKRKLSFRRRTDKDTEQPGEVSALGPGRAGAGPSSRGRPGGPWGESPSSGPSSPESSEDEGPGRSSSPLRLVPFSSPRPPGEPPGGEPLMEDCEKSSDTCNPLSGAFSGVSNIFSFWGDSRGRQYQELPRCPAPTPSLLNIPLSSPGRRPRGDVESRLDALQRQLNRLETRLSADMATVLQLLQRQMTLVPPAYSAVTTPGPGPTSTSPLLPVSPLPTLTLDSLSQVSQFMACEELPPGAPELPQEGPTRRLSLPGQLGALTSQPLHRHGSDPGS

Regarding `O=C1Nc2cc3[nH]nc(-c4ccncc4)c3cc2CN1Cc1ccccc1` [KO-947], the “inhibition of signaling following washout” value in the data set on ERK1/2 was more than 4 h. Besides, the concentration for half-maximal inhibition (IC50) in data set [1] was 4.4 µM. Also, the “mean free Cmax relative to hERG IC50” value in data set [1] (overall study) is on record as “about one-tenth”. Besides, in data set [2] (all schedules), the best overall response result was “stable disease” and the “complete or partial responses” value was “No complete or partial responses”. Moreover, in data set [2] (schedule 3), the “patients discontinued owing to disease progression” value came to 67% and the “stable disease as best overall response” value is recorded as 37%. For the same compound, the “stable disease as best overall response” value in data set [2] (schedules 1 and 2) is 15%.
